Source: ChEMBL document CHEMBL4368876, “Synthesis of d-(+)-camphor-based N-acylhydrazones and their antiviral activity” (Medchemcomm, 2018)

Key:
[1] = Selectivity index, ratio of CC50 for African green monkey Vero cells to IC50 for Vaccinia virus Copenhagen infected in African green monkey Vero cells; assay type: toxicity; conditions: read-out: Ratio CC50/IC50
Vaccinia virus = experiment: Antiviral activity against Vaccinia virus Copenhagen infected in African green monkey Vero cells assessed as inhibition of viral replication after 4 days by neural red dye-based spectrophotometric method; assay type: functional, organism-based, Orthopoxvirus vaccinia
[2] = Cytotoxicity against African green monkey Vero cells assessed as reduction in cell viability after 4 days by neural red dye-based spectrophotometric method; conditions: chlorocebus sabaeus
Procedure, shortened: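 Vero cell monolayers in DMEM with 2% fetal serum were given serial dilutions of compound, with no virus added. After 4 days the cells were stained with neutral red for 2 h, unbound dye was washed out and the cells were lysed. OD was read at 490 nm. CC50 in μM was derived from the OD data; three independent experiments, mean ± 95% confidence interval.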

[3] = Cytotoxicity against MDCK cells assessed as reduction in cell viability after 48 hrs by MTT assay; assay type: cell-based, Canis lupus familiaris; conditions: dog
Procedure, shortened: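 MDCK cells were exposed to three-fold dilutions of compound in MEM (top 300–400 μg mL-1) for 48 h at 36 °C in 5% CO2, then washed twice with PBS. MTT ([…] in PBS) was added for 1 h and formazan was dissolved in DMSO. OD was read at 535 nm. Triplicate wells per concentration; CC50 was taken from OD versus concentration.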

Influenza A virus = experiment: Antiviral activity against Influenza A virus (A/Puerto Rico/8/34(H1N1)) infected in MDCK cells assessed as reduction in virus titer pretreated with cells for 1 hr followed by viral infection for 1 hr and subsequent unbound virion washout measured after 24 to 48 hrs by hemagglutination test; assay type: functional, organism-based, A/Puerto Rico/8/1934(H1N1)
Procedure, shortened: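 MDCK cells pre-incubated 1 h at 36 °C with compound in MEM containing 1 μg mL−1 trypsin, then infected with A/Puerto Rico/8/34 (H1N1), moi 0.01, for 1 h. Unbound virus washed off, then 24 h at 36 °C, 5% CO2. Supernatant titre read by hemagglutination after 48 h passage in MDCK, as % of untreated control. Triplicate wells; IC50 calculated.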

[4] = Selectivity index, ratio of CC50 for MDCK cells to IC50 for Influenza A virus (A/Puerto Rico/8/34(H1N1)) infected in MDCK cells; assay type: toxicity, cell-based; conditions: dog, read-out: Ratio CC50/IC50
Orthopoxvirus = experiment: Antiviral activity against Orthopoxvirus assessed as reduction in viral replication; assay type: functional, organism-based
[5] = Influenza A virus, A/Puerto Rico/8/1934(H1N1), MDCK, read-out: IC50
[6] = Orthopoxvirus vaccinia, Copenhagen, Vero, 96 h, read-out: IC50

Row | Compound | selectivity ratio [1] | IC50 (Vaccinia virus; vero) | CC50 at 96 h [2] [µM] | CC50 at 48 h [3] [µM] | IC50 (Influenza A virus; [5]) [µM] | selectivity ratio [4] | IC50 (Vaccinia virus; [6]) [µM] | IC50 (Influenza A virus) | IC50 (Orthopoxvirus) [µM]
1 | Nc1ccn(C[C@@H](CO)OCP(=O)(O)O)c(=O)n1 [CIDOFOVIR] | 12 | – | – | – | – | – | – | – | –
2 | CC12C=CC3(CN(Cc4ccccc4)C(=O)C3C1C(=O)N/N=C1\C[C@H]3CC[C@]1(C)C3(C)C)O2 (mixture of isomers) | – | Not Active | > 250 | 227 | > 72 | 3 | – | – | –
3 | CC1(C)[C@@H]2CC[C@@]1(C)/C(=N/NC(=O)c1ccco1)C2 | 7 | – | 285 | 1090 | 325 | 3 | 38.7 | – | –
4 | CC(N)C12CC3CC(CC(C3)C1)C2 (stereo not given) [RIMANTADINE] | – | – | – | – | 67 | 5 | – | – | –
5 | COCCN1CC23C=CC(O2)C(C(=O)N/N=C2\C[C@H]4CC[C@]2(C)C4(C)C)C3C1=O (mixture of isomers) | – | Not Active | > 250 | 719 | – | – | – | Not Active | –
6 | CCCC(=O)N/N=C1\C[C@H]2CC[C@]1(C)C2(C)C | 12 | – | 854 | > 1190 | 794 | 2 | 69.8 | – | –
7 | CC12C=CC3(CN(c4ccccc4)C(=O)C3C1C(=O)N/N=C1\C[C@H]3CC[C@]1(C)C3(C)C)O2 (mixture of isomers) | 97 | – | 600 | 277 | 22 | 12 | 6.2 | – | –
8 | CC12C=CC3(O1)C(C(=O)N1CCSC13)C2C(=O)N/N=C1\C[C@H]2CC[C@]1(C)C2(C)C (mixture of isomers) | – | Not Active | > 250 | – | – | – | – | – | –
9 | CC1CCN(CC(=O)N[C@@H]2C[C@H]3CC[C@]2(C)C3(C)C)CC1 | – | – | – | – | – | – | – | – | 2.5
10 | NC12CC3CC(CC(C3)C1)C2 [AMANTADINE] | – | – | – | – | 64 | 4 | – | – | –
11 | CC1(C)[C@@H]2CC[C@@]1(C)[C@H](OC(=O)CCN1CCOCC1)C2 | – | – | – | – | – | – | – | – | 3.5
12 | NC(=O)c1ncn([C@@H]2O[C@H](CO)[C@@H](O)[C@H]2O)n1 [RIBAVIRIN] | – | – | – | > 2130 | 30 | 71 | – | – | –
13 | CC(=O)N/N=C1\C[C@H]2CC[C@]1(C)C2(C)C | – | Not Active | > 250 | – | – | – | – | – | –
14 | CC1(C)[C@@H]2CC[C@@]1(C)/C(=N/NC(=O)c1cccs1)C2 | – | Not Active | 362 | 1030 | – | – | – | Not Active | –
15 | CC12C=CC3(O1)C(C(=O)N1c4ccccc4SC13)C2C(=O)N/N=C1\C[C@H]2CC[C@]1(C)C2(C)C (mixture of isomers) | – | Not Active | 67.2 | 123 | 36 | 3 | – | – | –
16 | CC12C=CC3(O1)C(C(=O)N1CCCOC13)C2C(=O)N/N=C1\C[C@H]2CC[C@]1(C)C2(C)C (mixture of isomers) | – | Not Active | > 250 | > 721 | 481 | 2 | – | – | –
17 | CC1(C)[C@@H]2CC[C@@]1(C)/C(=N/NC(=O)c1ccccc1)C2 | 280 | – | 1430 | > 1050 | 201 | 5 | 5.1 | – | –
18 | CC1(C)[C@@H]2CC[C@@]1(C)/C(=N/NC(=O)C(F)(F)F)C2 | – | Not Active | > 250 | > 1080 | – | – | – | Not Active | –
19 | CC1(C)[C@@H]2CC[C@@]1(C)/C(=N/NC(=O)c1ccc(Br)cc1)C2 | 26 | – | 288 | > 822 | 219 | 4 | 11.1 | – | –
20 | CCN1CC23C=CC(O2)C(C(=O)N/N=C2\C[C@H]4CC[C@]2(C)C4(C)C)C3C1=O (mixture of isomers) | – | Not Active | > 250 | 775 | – | – | – | Not Active | –
